# According to ChEMBL document CHEMBL1255487, “Preclinical evaluation of the antifolate QN254, 5-chloro- N'6'-(2,5-dimethoxy-benzyl)-quinazoline-2,4,6-triamine, as an antimalarial drug candidate” (Antimicrob Agents Chemother, 2010):
# Active and inactive are the calls of the source. The rule behind the calls is not given here.
# Tests used:
# [1] = Volume of distribution in Wistar rat at 5 mg/kg, iv; assay type: ADME, organism-based; design: dose 5 mg/kg, route intravenous; settings: in vivo
# Procedure, shortened: (§1)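 Rats dosed with 25 mg/kg p.o. as a 2.5 mg/ml suspension in 0.5% CMC, or with 5 mg/kg i.v. at 1 mg/ml in 10% NMP, 30% PEG 400 and 60% of 10% vitamin E-TPGS. Plasma sampled over time, extracted with acidified acetonitrile (8:1) and quantified by LC-MS, LLOQ 12 ng/ml.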
# [2] = test system: Plasmodium berghei; assay: Antimalarial activity against Plasmodium berghei ANKA infected in NMRI mice (Mus musculus) assessed as reduction in parasitemia at 3 times 30 mg/kg, perorally measured on day 3 postinfection; assay type: functional; design: scale not given: the % may be the effect or the level left; settings: route oral
# Procedure, shortened: (§2)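 P. berghei ANKA given intravenously to groups of 5 female NMRI mice (20–22 g): 0.2 ml of 1 × 10^8 parasitized erythrocytes/ml from a donor mouse. Oral dosing in 0.5% carboxymethyl cellulose. Parasitemia counted by microscopy. Activity is the control-minus-treated parasitemia difference, expressed as percent of untreated controls.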
# [3] = Tmax in CD-1 mouse at 25 mg/kg, po; assay type: ADME, organism-based; design: dose 25 mg/kg, route oral; settings: in vivo
# Procedure, shortened: (§3)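 Mice dosed with 25 mg/kg p.o. as a 2.5 mg/ml suspension in 0.5% CMC, or with 5 mg/kg i.v. at 1 mg/ml in 10% NMP, 30% PEG 400 and 60% of 10% vitamin E-TPGS. Blood sampled at several time points. Plasma extracted with acidified acetonitrile (8:1) and quantified by LC-MS, LLOQ 12 ng/ml.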
# [4] = test system: Plasmodium falciparum; assay: Antimalarial activity against pyrimethamine-resistant Plasmodium falciparum clinical isolate harboring S108N, N51I, C59R mutation in DHFR assessed as decrease in parasitaemia; assay type: functional, organism-based
# Procedure, shortened: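 P. falciparum grown in RPMI 1640 with 10% (v/v) human serum, 25 mM bicarbonate, 2 mM glutamine, 25 mM HEPES, 5 nM para-aminobenzoic acid and 23 nM folic acid. Parasites exposed to a concentration series. Read-out is [3H]hypoxanthine incorporation into nucleic acid. IC50 taken from non-linear regression of the dose–response curve.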
# [5] = test system: Mus musculus; assay: Toxicity in NMRI mice (Mus musculus) infected with Plasmodium berghei ANKA at 3 times 60 mg/kg, perorally measured up to 30 days postinfection; assay type: organism-based; design: dose 60 mg/kg, route oral; settings: in vivo, po, 720 h
# [6] = test system: Mus musculus; assay: Toxicity in NMRI mice (Mus musculus) infected with Plasmodium berghei ANKA at 100 mg/kg, perorally administered as single dose measured up to 30 days postinfection; assay type: organism-based; design: dose 100 mg/kg, route oral; settings: in vivo, po, 720 h
# [7] = test system: Mus musculus; assay: Toxicity in NMRI mice (Mus musculus) infected with Plasmodium berghei ANKA at 3 times 100 mg/kg, perorally measured up to 30 days postinfection; assay type: organism-based; design: dose 100 mg/kg, route oral; settings: in vivo, po, 720 h
# [8] = test system: Plasmodium berghei; assay: Antimalarial activity against Plasmodium berghei ANKA infected in NMRI mice (Mus musculus) assessed as mean survival time at 3 times 60 mg/kg, perorally; assay type: functional, organism-based; design: dose 60 mg/kg
# [9] = test system: Plasmodium berghei; assay: Antimalarial activity against Plasmodium berghei ANKA infected in NMRI mice (Mus musculus) assessed as survival rate at 60 mg/kg, perorally administered as single dose; assay type: functional; settings: route oral
# Procedure, shortened: (§4)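 Infection: 5 female NMRI mice (20–22 g) per group, inoculated intravenously with 0.2 ml of donor blood at 1 × 10^8 parasitized erythrocytes/ml. Oral administration in 0.5% carboxymethyl cellulose. Survival time recorded up to 30 days after infection and averaged per group.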
# [10] = Binding affinity to recombinant Plasmodium falciparum V1/S DHFR S108N, N51I, C59R, I164L mutant by competitive binding assay; design: species or system V1S
# [11] = AUC (0 to 24 hrs) in Wistar rat at 50 mg/kg, po; assay type: ADME, organism-based; design: time < 24 hr, dose 50 mg/kg, route oral; settings: plasma
# [12] = test system: Mus musculus; assay: Toxicity in NMRI mice (Mus musculus) infected with Plasmodium berghei ANKA at 10 mg/kg, perorally administered as single dose measured up to 30 days postinfection; assay type: organism-based; design: dose 10 mg/kg, route oral; settings: in vivo, po, 720 h
# [13] = test system: Plasmodium berghei; assay: Antimalarial activity against Plasmodium berghei ANKA infected in NMRI mice (Mus musculus) assessed as cure rate at 3 times 60 mg/kg, perorally measured on day 3 postinfection; assay type: functional; settings: route oral
# Procedure, shortened: (§5)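 Female NMRI mice (20–22 g), 5 per group, infected intravenously with 0.2 ml of 1 × 10^8 parasitized erythrocytes/ml from a fresh donor mouse. Compound suspended in 0.5% carboxymethyl cellulose and given orally. Survival followed to day 30 post-infection; an animal was scored cured if it survived to day 30 without parasites.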
# [14] = Clearance in CD-1 mouse at 5 mg/kg, iv; assay type: ADME, organism-based; design: dose 5 mg/kg, route intravenous; settings: in vivo; procedure, shortened: as §3
# [15] = test system: Plasmodium berghei; assay: Antimalarial activity against Plasmodium berghei ANKA infected in NMRI mice (Mus musculus) assessed as cure rate at 15 mg/kg, perorally administered as single dose measured on day 3 postinfection; assay type: functional; settings: route oral; procedure, shortened: as §5
# [16] = test system: Mus musculus; assay: Toxicity in NMRI mice (Mus musculus) infected with Plasmodium berghei ANKA at 30 mg/kg, perorally administered as single dose measured up to 30 days postinfection; assay type: organism-based; design: dose 30 mg/kg, route oral; settings: in vivo, po, 720 h
# [17] = test system: Plasmodium falciparum; assay: Antimalarial activity against pyrimethamine-resistant Plasmodium falciparum V1/S harboring S108N, N51I, C59R, I164L mutation in DHFR assessed as decrease in parasitaemia; assay type: functional, organism-based; settings: V1S
# [18] = Half life in CD-1 mouse at 25 mg/kg, po; assay type: ADME, organism-based; design: dose 25 mg/kg, route oral; settings: in vivo; procedure, shortened: as §3
# [19] = Oral bioavailability in CD-1 mouse at 25 mg/kg; assay type: ADME, organism-based; settings: in vivo; procedure, shortened: as §3
# [20] = test system: Rattus norvegicus; assay: Toxicity in Wistar rat assessed as occurrence of inflammatory changes in gastric tract at => 50 mg/kg, po after 2 weeks; assay type: organism-based, Stomach; design: dose 50 mg/kg, route oral; settings: in vivo, 336 h
# Procedure, shortened: (§6)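 Male Wistar rats, about 10 weeks old (254–292 g), 5 per group, gavaged daily with 50, 150 or 500 mg/kg/day. Vehicle was 10% of 1% aqueous Solutol HS15 plus 90% of 0.5% aqueous methylcellulose; exploratory 2-week design. Clinical observations, body weight, food intake, hematology, clinical chemistry and gross pathology recorded. Histopathology covered gross lesions and selected organs in the control and low-dose groups.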
# [21] = Half life in CD-1 mouse at 5 mg/kg, iv; assay type: ADME, organism-based; design: dose 5 mg/kg, route intravenous; settings: in vivo; procedure, shortened: as §3
# [22] = Tmax in Wistar rat at 25 mg/kg, po; assay type: ADME, organism-based; design: dose 25 mg/kg, route oral; settings: in vivo; procedure, shortened: as §1
# [23] = test system: Plasmodium berghei; assay: Antimalarial activity against Plasmodium berghei ANKA infected in NMRI mice (Mus musculus) assessed as reduction in parasitemia at 60 mg/kg, perorally administered as single dose measured on day 3 postinfection; assay type: functional; design: scale not given: the % may be the effect or the level left; settings: route oral; procedure, shortened: as §2
# [24] = test system: Plasmodium berghei; assay: Antimalarial activity against Plasmodium berghei ANKA infected in NMRI mice (Mus musculus) assessed as cure rate at 3 times 100 mg/kg, perorally measured on […]; assay type: functional; settings: route oral; procedure, shortened: as §5
# [25] = test system: Plasmodium berghei; assay: Antimalarial activity against Plasmodium berghei ANKA infected in NMRI mice (Mus musculus) assessed as reduction in parasitemia at 3 times 60 mg/kg, perorally measured on day 3 postinfection; assay type: functional; design: scale not given: the % may be the effect or the level left; settings: route oral; procedure, shortened: as §2
# [26] = test system: Rattus norvegicus; assay: Toxicity in Wistar rat assessed as occurrence of bone marrow degeneration at => 50 mg/kg, po after 2 weeks; assay type: organism-based; design: dose 50 mg/kg, route oral; settings: in vivo, 336 h; procedure, shortened: as §6
# [27] = test system: Plasmodium berghei; assay: Antimalarial activity against Plasmodium berghei ANKA infected in NMRI mice (Mus musculus) assessed as survival rate at 30 mg/kg, perorally administered as single dose; assay type: functional; settings: route oral; procedure, shortened: as §4
# [28] = test system: Plasmodium berghei; assay: Antimalarial activity against Plasmodium berghei ANKA infected in NMRI mice (Mus musculus) assessed as reduction in parasitemia at 10 mg/kg, perorally administered as single dose measured on day 3 postinfection; assay type: functional; design: scale not given: the % may be the effect or the level left; settings: route oral; procedure, shortened: as §2
smiles,measurement,setting,value
COc1ccc(OC)c(CNc2ccc3nc(N)nc(N)c3c2Cl)c1,Vd,[1],4.7 L/kg
same,Activity,[2],>99.99%
same,Tmax,[3],4 h
same,IC50,[4],11.7 nM
same,Activity,[5],40%
same,Activity,[6],0%
same,Activity,[7],80%
same,Activity,[8],inactive
same,Survival,[9],12 days
same,Ki,[10],0.58 nM
same,AUC(0-t) at 24 h,[11],27600 ng·h/mL
same,Activity,[12],0%
same,Activity,[13],60%
same,clearance,[14],51.1 mL/min/kg
same,Activity,[15],0%
same,Activity,[16],0%
same,IC50,[17],7.61 nM
same,half-life,[18],4.84 h
same,bioavailability,[19],100%
same,Activity,[20],Toxic
same,half-life,[21],0.8 h
same,Tmax,[22],4 h
same,Activity,[23],>99.99%
same,Activity,[24],20%
same,Activity,[25],>99.99%
same,Activity,[26],Toxic
same,Survival,[27],8.1 days
same,Activity,[28],59%
